Most compounds without a hit are left out; they make up all but 2.3% or so of the library.
KLF5 inh: inhibitors of KLF5 expression. inhibition, % at 5 µM. AID 1700. DLD-1 KLF5 promoter-luciferase reporter, luminescence. hit rate 0.23% among 290,000;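 active = inhibition above a per-plate limit of that plate's mean compound inhibition plus 3 SD, cut at about 60% in these data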;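 note: higher means less KLF5 promoter-driven luciferase light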
T cruzi inh: T. cruzi replication inhibition | T. cruzi beta-gal in NIH3T3, luminescence, 90 h | inhibition, % (concentration not given with the values) | hit rate 1.4% among 300,000;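 active = mean inhibition across valid replicates above about 55%, limit read from the data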;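 note: signal also drops with host cell toxicity which is not excluded here; higher percent means less beta-gal luminescence so fewer parasites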
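assay system = mouse NIH/3T3 fibroblasts infected with β-gal-expressing T. cruzi Tulahuen C4 | input = 5,000 NIH/3T3 host cells per well | buffer or medium = DMEM plus 2% FBS | timing = 3 h host attachment, then at least 90 h co-culture | measured by = GalScreen luminescence, 60 min | evaluation = luminescence reflecting intracellular parasite burden, expressed as percent inhibition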
Beta cell apopt: blocks beta cell apoptosis | INS-1E cytokine-induced death, ATP luminescence, 48 h; percent of positive-control rescue, neutral wells zero | protection from apoptosis, % (no concentration beside the values) | hit rate 0.8% among 300,000 | AID 435005;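 active = Every replicate reaches about 75%, or at least half do and their mean reaches it too, limit read from the data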;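 note: higher means more ATP so stronger rescue from cytokine killing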
A1 inh: inhibitors of the anti-apoptotic protein A1, read as caspase activation; caspase activation, % (test concentration not listed); hit rate 0.066% among 330,000; AID 2462; MEF A1-2A-BIM cells, Caspase-Glo 3/7 luminescence, 3 h; percent of clofoctol response, vehicle zero;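 active = over half of replicate activation scores above 10%, or exactly half above 10 with the replicate mean above 10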
HIF act: HIF pathway transcriptional activation | hit rate 0.32% among 300,000 | activation, % at 7.5 µM (by protocol) | AID 1910 | U2OS HRE-luciferase reporter, luminescence; normalized: DMSO 0%, desferrioxamine 100%;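 active = mean activation of at least 10% of the iron chelator positive control signal, with at least half of replicates also reaching 10%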
A number is an active result; 0 = inactive; ? = inconclusive; - = no result shown.

SMILES	KLF5 inh	T cruzi inh	Beta cell apopt	A1 inh	HIF act
COc1ccc(S(=O)(=O)N/N=C(/C)c2ccncc2)c(OC)c1	0	0	0	0	0
Cc1cc(N/N=C/c2ccc(O)c(C)c2O)nc(-c2ccccc2O)n1	0	58.8	0	0	0
COc1cccc(CN2CC(C(=O)NCCSc3nnnn3C)CCC2=O)c1 (centres undefined)	0	0	0	0	0
CCOc1ncccc1C(=O)OCC(=O)NC1CCCCC1	-	-	0	0	-
N/C(=N\OC(=O)c1ccc([N+](=O)[O-])cc1Cl)c1ccccn1	65	0	0	0	0
CCCC(=O)Nc1cc2c(cc1C(=O)c1ccccc1)OCCO2	0	0	0	0	0
O=[N+]([O-])c1cccc(-c2nc3ccc([N+](=O)[O-])cc3[nH]2)c1	0	0	0	0	0
Cc1noc(C)c1NC(=O)N(C)C[C@@H]1Oc2ccc(NC(=O)Cc3cn(C)c4ccccc34)cc2CC(=O)N([C@H](C)CO)C[C@@H]1C	-	-	0	0	-
O=S(=O)(NCC(c1cccnc1)N1CCN(c2ccccc2)CC1)c1cc(F)ccc1F (centres undefined)	0	76	0	0	0
COC(=O)c1ccc2nc(NC(=O)C(C)(C)C)sc2c1	0	0	0	0	0
CC(C)(C)n1nc(-c2ccc(F)cc2)c2c(N)ncnc21	0	57.3	0	0	0
O=C(Nc1ccc([N+](=O)[O-])cc1)Nc1ccc(N2CCOCC2)c2nonc12	0	71	0	0	0
O=C(NC1CCCC1)c1ccc2c(c1)N(Cc1ccccc1)CCS2	0	0	0	0	0
c1ccc2c(c1)ccc1ncccc12	0	0	0	0	0
Clc1ccc(CNC2CCN(Cc3ccccc3)CC2)cc1	0	0	0	0	0
Cc1ccc2cc(C3C(C#N)=C(N)Oc4c3ccc3cccnc43)c(=O)[nH]c2c1 (centres undefined)	0	0	88	0	0
CCN(CC)c1ccc2c(C)c(Cl)c(=O)oc2c1	0	0	0	0	0
CC(=O)c1cccc(N(CC(=O)NC2CCCC2)C(=O)c2csnn2)c1	0	0	0	0	0
COC(=O)[C@]1(C)N[C@H](CN(C)C(=O)Nc2ccccc2)[C@@H]2C(=O)N(Cc3ccccc3)C(=O)[C@@H]21	-	-	0	0	-
c1ccc(-c2csc(Nc3nc(N4CCOCC4)nc(N4CCOCC4)n3)n2)cc1	0	61	0	0	0
COc1ccc(-c2cc(C#N)nc(N3CCN(C)CC3)n2)cc1	0	66	0	0	0
N#Cc1c(Cl)nsc1NC(=O)c1ccccc1	0	0	78	0	0
CC(C)(C)C(=O)Cn1c(=N)n(Cc2ccccc2)c2ccccc21	0	0	0	0	0
CCOC(=O)c1sc(NC(=S)NC(=O)C2CC2)cc1C	0	0	0	0	72
COc1cccc(OC)c1C(=O)NC(=S)NCc1cccnc1	0	0	0	0	0
SMILES	KLF5 inh	T cruzi inh	Beta cell apopt	A1 inh	HIF act
CCN(CC)CCN(C(=O)CCS(=O)(=O)c1ccccc1)c1nc2cc3c(cc2s1)OCO3	0	60	0	0	0
COc1ccccc1N1CCN(C(CNS(=O)(=O)c2cc(F)ccc2F)c2cccnc2)CC1 (centres undefined)	0	65	0	0	0
Cc1ccc(C(=O)N/C(=C\c2ccc(-c3ccc(Cl)cc3)o2)C(=O)NCCCN(C)C)cc1	0	55.7	109.7	0	0
c1cncc(-c2nc(NCc3ccc4c(c3)OCO4)c3ccccc3n2)c1	0	68.7	0	0	0
CCN(CC)CCNc1cc(C)c(C#N)c2nc3ccccc3n12	0	56.7	0	0	0
Cc1cccc(OCCCC(=O)N2CCCCCC2)c1C	0	0	0	0	0
CCOC(=O)c1c2ccccc2[n+]([O-])n1CCO	-	0	0	0	0
O=C(CN1CCCC1)N/N=C/c1c(O)ccc2ccccc12	0	0	0	0	28
COc1cc(C(C(=O)NC(C)(C)C)N(Cc2ccccc2)C(=O)c2cnccn2)cc(OC)c1OC (centres undefined)	0	0	0	0	0
CCCCC(=O)NC(c1ccccc1)c1ccc2cccnc2c1O (centres undefined)	95.8	57.3	99.1	0	48.0
CN1/C(=C\C=C2/SC(=S)NC2=O)C(C)(C)c2ccccc21	0	75	99	0	0
O=c1cc(CN2CCN(C/C=C/c3ccccc3)CC2)c2cc(O)ccc2o1	0	57.7	0	0	0
COC(=O)c1ccc(N2CCC(c3cc(-c4ccc(OC)cc4)n[nH]3)CC2)c([N+](=O)[O-])c1	0	0	0	0	0
Cc1ccc2[nH]c3c(N4CCc5ccccc5C4)ncnc3c2c1	0	0	101	0	0
COc1ccccc1NC(=S)N1CCCCCC1	0	0	0	0	0
Brc1ccc(-c2csc(N3CCCCCC3)n2)cc1	0	0	0	0	0
Cc1sc2ncnc(NC3CCN(Cc4ccccc4)CC3)c2c1C	0	58	77	0	0
CCN(CC)c1ccc(N=Cc2ccc(N(CC)CC)cc2O)cc1	0	74	0	0	0
Cc1oc2c(c1C(=O)NCc1cccnc1)C(=O)c1ccccc1C2=O	0	0	-	0	0
Cc1ccc(O)c(/C=N/NC(=O)CN2CCCC2)c1	0	0	0	0	15
CCCOc1nc2c(c(=O)n(C)c(=O)n2C)n1C	0	0	0	0	0
O=C(NNC(=S)NC(=O)c1cccnc1)c1ccc(F)cc1	0	-	0	0	0
COc1ccc(C2=Nn3c(nnc3-c3ccccc3F)SC2)cc1OCC1CC1	-	-	0	0	-
CCN(CC)c1ccc(C(=O)N/N=C/c2ccccc2OC(F)F)cc1	0	0	80	0	0
Cc1sc2ncnc(NCCc3ccc(S(N)(=O)=O)cc3)c2c1C	0	0	93	0	0
SMILES	KLF5 inh	T cruzi inh	Beta cell apopt	A1 inh	HIF act
Nc1c(C(=O)NCCc2ccc(Cl)cc2)sc2ccc(S(=O)(=O)N3CCCCC3)cc12	0	59	0	0	0
CC1CN(S(=O)(=O)c2cccc(C(=O)N(CCc3ccccc3)Cc3ccccc3)c2)CC(C)O1 (centres undefined)	-	0	0	0	?
N=C(N)SCc1cn(-c2ccccc2)nc1-c1ccc(Br)cc1	0	55	-	-	0
O=C(CCN1CCN(c2ccccc2)CC1)N/N=C/c1ccccc1O	0	0	0	0	17
Cc1csc(=O)n1CCC(=O)OCC(=O)Nc1cccc(C#N)c1	-	0	0	0	0
COC(=O)C1=C(C)C(c2ccc(OC)cc2OC)NC(=O)N1 (centres undefined)	0	0	0	0	0
CCCOc1nc2c(c(=O)n(C)c(=O)n2C)n1Cc1cccc2ccccc12	0	0	103.0	0	0
Cc1ccc(NS(=O)(=O)c2ccc(C(=O)NCc3ccc(S(N)(=O)=O)cc3)cc2)cc1	-	-	0	0	-
